Results taken from ChEMBL document CHEMBL4014310, “Selective IKur Inhibitors for the Potential Treatment of Atrial Fibrillation: Optimization of the Phenyl Quinazoline Series Leading to Clinical Candidate 5-[5-Phenyl-4-(pyridin-2-ylmethylamino)quinazolin-2-yl]pyridine-3-sulfonamide” (J Med Chem, 2017).
Active and inactive are the calls of the source. The rule behind the calls is not given here.

Legend:
[1] = biological target: Potassium voltage-gated channel subfamily A member 5 (Homo sapiens, UniProt P22460); assay: Inhibition of recombinant human Kv1.5 expressed in mouse L929 cells by patch clamp assay; assay type: cell-based
Potassium voltage-gated channel subfamily A member 5, sequence (P22460 whole entry): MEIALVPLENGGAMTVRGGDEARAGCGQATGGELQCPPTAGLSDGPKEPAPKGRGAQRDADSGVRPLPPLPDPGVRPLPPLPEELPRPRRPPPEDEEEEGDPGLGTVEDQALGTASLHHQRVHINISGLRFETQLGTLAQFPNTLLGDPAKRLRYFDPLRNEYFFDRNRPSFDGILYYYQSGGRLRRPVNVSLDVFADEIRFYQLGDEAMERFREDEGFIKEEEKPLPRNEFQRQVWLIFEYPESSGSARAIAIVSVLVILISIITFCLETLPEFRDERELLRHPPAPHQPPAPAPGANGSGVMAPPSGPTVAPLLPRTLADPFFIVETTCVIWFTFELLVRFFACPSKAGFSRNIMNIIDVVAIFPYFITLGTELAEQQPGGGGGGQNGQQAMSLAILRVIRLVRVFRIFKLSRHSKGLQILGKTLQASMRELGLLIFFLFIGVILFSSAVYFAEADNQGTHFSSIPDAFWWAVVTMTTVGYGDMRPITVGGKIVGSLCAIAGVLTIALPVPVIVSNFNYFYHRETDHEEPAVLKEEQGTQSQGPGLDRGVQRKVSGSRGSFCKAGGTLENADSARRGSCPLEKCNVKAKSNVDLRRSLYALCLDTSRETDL
Summary of the method: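 Whole-cell patch clamp of IKur current in mouse L-929 cells transfected with human KV1.5 and stably expressing the channel.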

[2] = Protein binding in human plasma; assay type: ADME, cell-free; details: read-out: PPB
[3] = Inhibition of IKs (unknown origin); parameters: species or system Homo sapiens
[4] = Inhibition of sodium channel (unknown origin); parameters: species or system Homo sapiens
[5] = Clearance in mouse at 2 mg/kg, iv or 5 mg/kg, po; assay type: ADME, organism-based; details: in vivo
Summary of the method: (§1)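 Single-dose PK study in mouse and rat (2 mg/kg iv, 5 mg/kg po), cynomolgus monkey (1 mg/kg iv and po) and dog (0.1 mg/kg iv, 1 mg/kg po). Dosing vehicle was 1:4:5 EtOH/propylene glycol/PEG400. Clearance, Vss, half-life, Cmax, Tmax, AUC (μM h) and oral %F were derived from plasma levels.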

[6] = Half life in mouse at 2 mg/kg, iv or 5 mg/kg, po; assay type: ADME, organism-based; details: in vivo; summary of the method: as §1
[7] = Cmax in mouse at 2 mg/kg, iv or 5 mg/kg, po; assay type: ADME, organism-based; details: in vivo; summary of the method: as §1
[8] = Oral bioavailability in mouse at 5 mg/kg; assay type: ADME, organism-based; details: in vivo
Summary of the method: (§2)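 Single-dose PK in mouse and rat (2 mg/kg iv, 5 mg/kg po), cynomolgus monkey (1 mg/kg iv and po) and dog (0.1 mg/kg iv, 1 mg/kg po). Dosing vehicle was 1:4:5 EtOH/propylene glycol/PEG400. Parameters reported: clearance, Vss, half-life, Cmax, Tmax, AUC and oral bioavailability.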

[9] = Cmax in rat at 2 mg/kg, iv or 5 mg/kg, po; assay type: ADME, organism-based; details: in vivo; summary of the method: as §1
[10] = Volume of distribution at steady state in cynomolgus monkey at 1 mg/kg, iv or 1 mg/kg, po; assay type: ADME, organism-based, Macaca fascicularis; details: in vivo, read-out: Vdss; summary of the method: as §2
[11] = Half life in cynomolgus monkey at 1 mg/kg, iv or 1 mg/kg, po; assay type: ADME, organism-based, Macaca fascicularis; details: in vivo; summary of the method: as §1
[12] = Cmax in cynomolgus monkey at 1 mg/kg, iv or 1 mg/kg, po; assay type: ADME, organism-based, Macaca fascicularis; details: in vivo; summary of the method: as §1
[13] = Clearance in dog at 0.1 mg/kg, iv or 1 mg/kg, po; assay type: ADME, organism-based, Canis lupus familiaris; details: in vivo; summary of the method: as §1
[14] = Half life in dog at 0.1 mg/kg, iv or 1 mg/kg, po; assay type: ADME, organism-based, Canis lupus familiaris; details: in vivo; summary of the method: as §1
Oryctolagus cuniculus [15] = assay: Antiatrial fibrillation activity in methoxamine-sensitised rabbit assessed as increase in atrial effective refractory period at 1 mg/kg, iv administered as 20 mins infusion relative to control; assay type: functional
Summary of the method: (§3)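 Rabbit, iv dosing at 1 or 3 mg/kg. AERP was measured at 10, 20 and 30 min time points as % prolongation, and plasma compound concentration was measured at the same time points and correlated with the AERP change.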

[16] = Plasma concentration in methoxamine-sensitised rabbit at 1 mg/kg, iv administered as 20 mins infusion; assay type: ADME, organism-based, Oryctolagus cuniculus
[17] = Plasma concentration in methoxamine-sensitised rabbit at 1 mg/kg, iv administered as 30 mins infusion; assay type: ADME, organism-based, Oryctolagus cuniculus
Oryctolagus cuniculus [18] = assay: Antiatrial fibrillation activity in methoxamine-sensitised rabbit assessed as increase in atrial effective refractory period at 3 mg/kg, iv administered as 10 mins infusion relative to control; assay type: functional; summary of the method: as §3
Oryctolagus cuniculus [19] = assay: Antiatrial fibrillation activity in methoxamine-sensitised rabbit assessed as increase in atrial effective refractory period at 3 mg/kg, iv administered as 20 mins infusion relative to control; assay type: functional; summary of the method: as §3
Oryctolagus cuniculus [20] = assay: Antiatrial fibrillation activity in methoxamine-sensitised rabbit assessed as increase in atrial effective refractory period at 3 mg/kg, iv administered as 30 mins infusion relative to control; assay type: functional; summary of the method: as §3
Oryctolagus cuniculus [21] = assay: Antiatrial fibrillation activity in methoxamine-sensitised rabbit assessed as increase in atrial effective refractory period at 0.17 mg/kg, iv administered as 1 min infusion relative to control; assay type: functional
Summary of the method: (§4)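 Rabbit, iv infusion of compound in DMF (0.17 mg/mL) with a 0.17 mg/kg maintenance dose. AERP was normalized to DMF vehicle, with time counted from the start of the maintenance infusion. Tissues were collected after 30 min. n = 3 rabbits; means ± standard error.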

Oryctolagus cuniculus [22] = assay: Antiatrial fibrillation activity in methoxamine-sensitised rabbit assessed as increase in atrial effective refractory period at 0.17 mg/kg, iv administered as 15 mins infusion relative to control; assay type: functional; summary of the method: as §4
Oryctolagus cuniculus [23] = assay: Antiatrial fibrillation activity in methoxamine-sensitised rabbit assessed as increase in atrial effective refractory period at 0.17 mg/kg, iv measured 15 mins post infusion relative to control; assay type: functional; summary of the method: as §4
Oryctolagus cuniculus [24] = assay: Antiatrial fibrillation activity in methoxamine-sensitised rabbit assessed as plasma concentration required to show 10% increase in atrial effective refractory period at 0.17 mg/kg, iv administered as 30 mins infusion; assay type: functional, organism-based; summary of the method: as §4
Canis familiaris [25] = assay: Antiarrhythmic activity in mongrel dog heart failure model assessed as reduction in mean number of pacing-induced atrial fibrillation at 0.1 to 0.3 mg/kg, po; assay type: functional, organism-based; details: Canis lupus familiaris
Summary of the method: (§5)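 Simultaneous atrio-ventricular pacing dog model of atrial arrhythmia. Compound was given orally at 0.1 or 0.3 mg/kg in 10% EtOH/40% propylene glycol/50% PEG 400. AF inducibility was scored as mean number of AF inductions and total AF duration, with QTc monitored and plasma concentration measured. n = 7 control, 5 (0.1 mg/kg) and 6 (0.3 mg/kg) dogs.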

Canis familiaris [26] = assay: Antiarrhythmic activity in mongrel dog heart failure model assessed as reduction in pacing-induced total atrial fibrillation duration at 0.1 to 0.3 mg/kg, po; assay type: functional, organism-based; details: Canis lupus familiaris; summary of the method: as §5
Rhesus monkey = assay: Drug absorption in monkey famotidine model at 10 mg/kg; assay type: ADME, organism-based, Macaca mulatta; details: in vivo

Work on NS(=O)(=O)c1cncc(-c2nc(NCc3ccccn3)c3c(-c4ccccc4)cccc3n2)c1 [BMS-919373] yielded an IC50 [1] of 0.046 to 0.05 µM, a fraction unbound [2] of under 0.01 and an IC50 [3] of over 10 µM. It also gave an IC50 [4] of over 10 µM, a clearance [5] of 10.6 mL/min/kg and a half-life [6] of 2 h. For the same molecule, the Cmax [7] was 4000 nM, the bioavailability [8] was 100% and the Cmax [9] was 7900 nM. It also gave a Vd [10] of 1.2 L/kg, a half-life [11] of 4.6 h and a Cmax [12] of 900 nM. It also gave a clearance [13] of 0.05 mL/min/kg, a half-life [14] of 51 h and an Activity (Oryctolagus cuniculus [15]) of 10.6%. For the same molecule, the concentration at 20 min [16] was 1100 nM, the concentration at 0.5 h [17] was 1300 nM and the Activity (Oryctolagus cuniculus [18]) was 10.8%. For the same molecule, the Activity (Oryctolagus cuniculus [19]) was 16.2%, the Activity (Oryctolagus cuniculus [20]) was 21.6 - 22% and the Activity (Oryctolagus cuniculus [21]) was 9.9%. The Activity (Oryctolagus cuniculus [22]) was 11%, the Activity (Oryctolagus cuniculus [23]) was 9.5% and the Cp (Oryctolagus cuniculus [24]) was 0.15 µM. The Activity (Canis familiaris [25]) was “Active”, the Activity (Canis familiaris [26]) was “Active” and the Drug absorption (Rhesus monkey) was “Active”.
